The values that follow come from article PMC3912990 (Current biology : CB, 2014).

Assay in all cases: FLIPR intracellular Ca2+, agonist mode
Type in all cases: cell-based

The target in one assay is δ-opioid receptor (Homo sapiens, UniProt P41143). Summed up:
(§1)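 Human opioid receptor cDNA in pcDNA3.1(−), stably expressed in HEK293T cells grown in DMEM with 10% FBS. Test compound was dissolved in DMSO, diluted in FLIPR buffer and added automatically within 4 sec. Intracellular Ca2+ was monitored over 4 min (excitation 488 nm, emission 520 nm), and data were recorded as fluorescence (arbitrary units) versus time.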

In the next assay the target is κ-opioid receptor (Homo sapiens, UniProt P41145). The essentials: as §1
The next assay concerns the target μ-opioid receptor (Homo sapiens, UniProt P35372). As to conditions: stable HEK293T line. Summed up:
as §1

μ-opioid receptor, sequence (P35372 whole entry): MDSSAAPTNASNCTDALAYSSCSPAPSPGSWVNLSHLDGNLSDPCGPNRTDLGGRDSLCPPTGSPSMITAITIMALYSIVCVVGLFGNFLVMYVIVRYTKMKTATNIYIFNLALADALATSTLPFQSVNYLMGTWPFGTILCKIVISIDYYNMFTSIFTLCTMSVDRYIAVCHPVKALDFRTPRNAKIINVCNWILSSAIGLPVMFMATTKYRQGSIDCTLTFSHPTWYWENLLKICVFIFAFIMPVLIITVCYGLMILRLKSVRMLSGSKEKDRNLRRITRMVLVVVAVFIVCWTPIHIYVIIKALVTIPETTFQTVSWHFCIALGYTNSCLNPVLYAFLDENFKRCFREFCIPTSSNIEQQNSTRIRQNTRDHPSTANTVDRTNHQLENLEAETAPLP
δ-opioid receptor, sequence (P41143 whole entry): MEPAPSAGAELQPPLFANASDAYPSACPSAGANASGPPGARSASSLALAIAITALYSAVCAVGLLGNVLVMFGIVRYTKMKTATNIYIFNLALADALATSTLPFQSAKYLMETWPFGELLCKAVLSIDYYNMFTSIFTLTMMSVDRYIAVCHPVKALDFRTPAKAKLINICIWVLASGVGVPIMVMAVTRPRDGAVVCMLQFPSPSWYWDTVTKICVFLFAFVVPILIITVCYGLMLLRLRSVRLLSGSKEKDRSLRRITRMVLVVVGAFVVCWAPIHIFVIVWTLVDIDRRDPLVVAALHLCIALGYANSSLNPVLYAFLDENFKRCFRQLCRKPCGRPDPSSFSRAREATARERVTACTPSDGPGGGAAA
κ-opioid receptor, sequence (P41145 whole entry): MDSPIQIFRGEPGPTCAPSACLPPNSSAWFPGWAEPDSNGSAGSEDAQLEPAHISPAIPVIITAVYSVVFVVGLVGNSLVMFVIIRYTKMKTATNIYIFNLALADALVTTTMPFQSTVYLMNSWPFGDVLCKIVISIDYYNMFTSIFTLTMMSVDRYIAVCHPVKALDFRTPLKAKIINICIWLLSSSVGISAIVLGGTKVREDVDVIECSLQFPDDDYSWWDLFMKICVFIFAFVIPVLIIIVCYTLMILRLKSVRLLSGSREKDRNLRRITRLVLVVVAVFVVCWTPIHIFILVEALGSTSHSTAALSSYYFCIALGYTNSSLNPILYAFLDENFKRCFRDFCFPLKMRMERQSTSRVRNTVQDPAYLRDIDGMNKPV

Consider `COc1cc2c(cc1O)CC[n+]1cc3c(OC)c(OC)ccc3c(C)c1-2` [DHCB], for which the EC50 on δ-opioid receptor and at κ-opioid receptor was more than 500 µM throughout. For the same molecule, at μ-opioid receptor, the “Opioid Agonist (EC50, μM) / μ” value is on record as 100 (74~136) μM.
